experiment: Toxicity liver stage against HepG2, at 10uM; format: cell-based; design: test concentration 10 uM, cell line HepG2-A16-CD81EGFP; conditions: human, HepG2-A16-CD81EGFP cells; read-out: INHIBITION
How it was run: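 Uninfected HepG2-A16-CD81EGFP cells, 3 × 10^3 per well, 1536-well, plated on prespotted compound at 10 μM final, parasite-free screening media added to match infected plates; puromycin 10 μM positive, DMSO 0.5% negative; run in parallel with 48 h PbLuc assay at 37 °C, 5% CO2; viability by CellTiter-Glo luminescence, normalized to controls.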

| SMILES | cytotoxicity at 10 µM |
| --- | --- |
| Cc1ccc(CNC(=O)C2c3c(ncn3C(C)C)CCN2S(C)(=O)=O)o1 (stereo unspecified) | -13.7% |
| O=C(NC1CC1)c1nc2c(o1)CN(c1ncccn1)C2 | 0.718% |
| O=c1[nH]c2c(c(=O)n1C1CCCCC1)CCC2NCCc1ccccc1 (stereo unspecified) | -6.91% |
| Cc1cc(C(=O)NCC(C)C)nn1C | -0.971% |
| O=C(NC1CCS(=O)(=O)C1)c1cc(Sc2ncccn2)ccn1 (stereo unspecified) | 12% |
| O=C(NC1CCCN(c2ccccn2)C1)C1(c2ccccc2F)CC1 (stereo unspecified) | 7.79% |
| Clc1cc(Cl)cc(CN2CCC(NCc3cc[nH]n3)CC2)c1 | 11.1% |
| COCCCOc1ccc(C(=O)N(C)Cc2cccc(O)c2)cn1 | -9.63% |
| Cc1cc(C(=O)NC(C)CC(=O)c2ccco2)[nH]n1 (stereo unspecified) | -8.17% |
| COc1ccc(CNC(Cn2cncn2)c2ccccc2)cc1C (stereo unspecified) | -4.33% |
| CC(=O)Nc1ccc(CNCc2ccc(CS(C)(=O)=O)cc2)cc1 | 4.67% |
| Cc1nnc(NC(=O)NC2CCCc3c2cnn3CCO)s1 (stereo unspecified) | 6.66% |
| O=C(CCNS(=O)(=O)c1ccccc1F)NCc1ccoc1 | -16.5% |
| Cc1ncc2c(n1)CN(Cc1nc(C)c(C)o1)CC2 | -4.32% |
| O=C(CCc1ccncc1)N1CCCC(N2CCNC2=O)C1 (stereo unspecified) | 2.71% |
| CC(C)Cn1cnnc1C1CCCN1C(=O)c1ccc(F)cc1F (stereo unspecified) | -2.01% |
| NS(=O)(=O)CC1CCCN1CCOc1ccccc1F (stereo unspecified) | 3.98% |
| CCS(=O)(=O)NC(CCSC)C(=O)Nc1ccc(F)cc1 (stereo unspecified) | -6.6% |
| CCc1ccc(NC(=O)c2ncc(C(N)=O)cc2Cl)cc1F | -9.86% |
| CCOCCN1CCN(CC(O)c2ccc(F)cc2)CC1 (stereo unspecified) | -8.92% |
| CCc1nc(CN2CCCC2C(=O)NC2CC2)cs1 (stereo unspecified) | -4.63% |
| N#Cc1ccc(CN(CCF)Cc2cccc(F)c2)cc1 | -4.11% |
| COc1ccc(CN(C)CC(=O)c2ccc3[nH]c(=O)[nH]c3c2)cc1F | 8.51% |

| SMILES | cytotoxicity at 10 µM |
| --- | --- |
| COc1ccccc1C(C)NC(=O)NCCC(=O)NC1CCCCC1 (stereo unspecified) | 0.0119% |
| CC(=O)N1CCn2cc(CNC(=O)c3cccn3C)nc2C1 | 1.88% |
| CN(Cc1ccccn1)C1COC2(CCN(Cc3cccnc3)CC2)C1 (stereo unspecified) | -1.42% |
| Cc1ccc(CN2CCCn3c(nc(Cn4cncn4)cc3=O)C2)s1 | -1.6% |
| Cc1ccc(OCC(=O)N2CCOCC(O)(CN3CCCC3)C2)cc1C (stereo unspecified) | -4.05% |
| COCC(=O)NCC1CCCN(Cc2cc3ccccc3[nH]2)C1 (stereo unspecified) | 7.32% |
| Cc1ccc(CN2CCOCS2(=O)=O)cc1F | 9.52% |
| CC(C)N1CCN(C(=O)c2csc3nc(-c4ccc(Cl)cc4)cn23)CC1 | 1.98% |
| CC(C)(C)CN1CCC(c2nnc(Cn3ccnc3)n2C2CC2)CC1 | -5.02% |
| Cc1cnc2c(C(=O)N3CCCC(OCc4ccccn4)C3)cnn2c1 (stereo unspecified) | -5.2% |
| CS(=O)(=O)N1CCC(C(=O)NC(Cc2ccsc2)c2nccs2)CC1 (stereo unspecified) | 4.04% |
| Cc1ccccc1-c1cncc(C2CCN(C)CC2)n1 | -6.13% |
| Cc1oc(C(=O)O)cc1S(=O)(=O)Nc1cc(Cl)ccc1F | -12% |
| CCc1nc(CN2CCCN(C(=O)c3cnc[nH]3)CC2)cs1 | -9.39% |
| Cc1cc(C)n(CC2CCCN2C(=O)c2cccc3[nH]ncc23)n1 (stereo unspecified) | -5.55% |
| CN(C(=O)NCCCN1CCCC1)C1CCN(c2ccccc2)C1=O (stereo unspecified) | 0.864% |
| CC(C)NC(=O)C1CN(Cc2ccsc2)Cc2ccnn2C1 (stereo unspecified) | -5.03% |
| NC(=O)N1CC[C@H](O)[C@@H]1Cc1cccnc1 | 1.72% |
| c1ccc(CN2C[C@@H]3OCCN(c4ncccn4)[C@@H]3C2)nc1 | 3.86% |
| CCN(CC)Cc1cn2c(n1)CN(C(=O)c1cc(C)on1)CC2 | 6.17% |
| O=C1CO[C@@H]2CN(Cc3cccs3)C[C@H]2N1Cc1cccnc1 | -77.6% |
| Cn1ccnc1CN1CCCC2(CCN(CC3CCCO3)CC2)C1 (stereo unspecified) | -76.7% |
| CN(Cc1cccs1)C1CCC[C@@H]2CN(C(=O)c3cnccn3)C[C@H]12 (stereo partly specified) | 16.7% |
